Test results as given in ChEMBL document CHEMBL4138085, “Design, synthesis and antimicrobial evaluation of novel benzimidazole-incorporated sulfonamide analogues” (Eur J Med Chem, 2017).
≈ marks a conversion by molar mass, not a printed value.

Tests used:
Candida albicans = assay: Antifungal activity against Candida albicans ATCC 76615 after 24 hrs by NCCLS two fold broth microdilution method; type: functional; conditions: ATCC 76615, 24 h
Procedure, shortened: (§1)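 Two-fold serial microdilution following NCCLS. A spore suspension in sterile distilled water was prepared from one-day-old cultures grown on Sabouraud agar and adjusted to a final 1–5 × 10^3 spores/mL. DMSO stocks were diluted in RPMI 1640 to eleven concentrations (0.5–512 µg/mL), inoculated and held at 35 °C for 24 h. Growth was read visually and spectrophotometrically, MIC was the lowest concentration with complete inhibition, and runs were in triplicate.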

Cyberlindnera jadinii = assay: Antifungal activity against Candida utilis after 24 hrs by NCCLS two fold broth microdilution method; type: functional; conditions: Williopsis jadinii; procedure, shortened: as §1
Saccharomyces cerevisiae = assay: Antifungal activity against Saccharomyces cerevisiae after 24 hrs by NCCLS two fold broth microdilution method; type: functional; procedure, shortened: as §1
Pichia norvegensis = assay: Antifungal activity against Candida mycoderma after 24 hrs by NCCLS two fold broth microdilution method; type: functional
Salmonella typhi = assay: Antibacterial activity against Bacillus typhi after 24 hrs by NCCLS two fold broth microdilution method; type: functional, Salmonella enterica subsp. enterica serovar Typhi; conditions: Salmonella enterica
Procedure, shortened: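 Two-fold serial broth microdilution per NCCLS. DMSO stocks diluted in Mueller–Hinton broth to 512, 256, 128, 64, 32, 16, 8, 4, 2, 1, 0.5 µg/mL. Chloromycin and norfloxacin as reference drugs; DMSO with inoculum, no drug, as solvent control. Incubation 37 °C for 24 h. Growth read visually and spectrophotometrically. MIC is the lowest concentration completely inhibiting growth; triplicate.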

Escherichia coli = assay: Antibacterial activity against Escherichia coli ATCC 8099 after 24 hrs by NCCLS two fold broth microdilution method; type: functional; conditions: ATCC 8099, 24 h
Procedure, shortened: (§2)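 Two-fold serial broth microdilution in 96-well plates following NCCLS. Plates were inoculated and incubated at 37 °C for 24 h, with growth read visually and spectrophotometrically. MIC was taken as the lowest concentration giving complete growth inhibition. Run in triplicate, with a DMSO-plus-inoculum solvent control.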

Staphylococcus aureus [1] = assay: Antibacterial activity against methicillin-resistant Staphylococcus aureus N315 after 24 hrs by NCCLS two fold broth microdilution method; type: functional; conditions: N315, 24 h
Procedure, shortened: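 Two-fold serial broth microdilution per NCCLS. Chloromycin and norfloxacin as reference drugs; DMSO with inoculum, no drug, as solvent control. Incubation 37 °C for 24 h. Growth read visually and spectrophotometrically. MIC is the lowest concentration completely inhibiting growth; triplicate.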

Bacillus = assay: Antibacterial activity against Bacillus proteus ATCC 13315 after 24 hrs by NCCLS two fold broth microdilution method; type: functional; conditions: ATCC 13315, 24 h
Procedure, shortened: as §2, with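 “NCCLS. Compounds were dissolved in DMSO as stocks, then diluted in Mueller–Hinton broth to final concentrations of 0.5–512 µg/mL.” for “NCCLS.”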

Bacillus subtilis = assay: Antibacterial activity against Bacillus subtilis ATCC 21216 after 24 hrs by NCCLS two fold broth microdilution method; type: functional; conditions: ATCC 21216, 24 h
Procedure, shortened: as §2, with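 “NCCLS. Compounds were dissolved in DMSO as stocks, then diluted in Mueller–Hinton broth to final concentrations of 0.5–512 µg/mL.” for “NCCLS.”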

Aspergillus flavus [2] = assay: Antifungal activity against Aspergillus flavus after 24 hrs by NCCLS two fold broth microdilution method; type: functional; procedure, shortened: as §1
Micrococcus luteus = assay: Antibacterial activity against Micrococcus luteus ATCC 4698 after 24 hrs by NCCLS two fold broth microdilution method; type: functional; conditions: NCTC 2665, 24 h
Procedure, shortened: as §2, with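 “NCCLS. Compounds were dissolved in DMSO as stocks, then diluted in Mueller–Hinton broth to final concentrations of 0.5–512 µg/mL.” for “NCCLS.”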

Staphylococcus aureus [3] = assay: Antibacterial activity against Staphylococcus aureus ATCC 25923 after 24 hrs by NCCLS two fold broth microdilution method; type: functional; conditions: ATCC 25923, 24 h
Procedure, shortened: as §2, with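 “NCCLS. Compounds were dissolved in DMSO as stocks, then diluted in Mueller–Hinton broth to final concentrations of 0.5–512 µg/mL.” for “NCCLS.”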

Pseudomonas aeruginosa = assay: Antibacterial activity against Pseudomonas aeruginosa ATCC 27853 after 24 hrs by NCCLS two fold broth microdilution method; type: functional; conditions: ATCC 27853, 24 h; procedure, shortened: as §2
Aspergillus flavus [4] = assay: Potency index, ratio of Fluconazole MIC to compound MIC for Aspergillus flavus; type: functional

Compound	MIC (Candida albicans) [µg/mL]	MIC (Cyberlindnera jadinii) [µg/mL]	MIC (Saccharomyces cerevisiae) [µg/mL]	MIC (Pichia norvegensis) [µg/mL]	MIC (Salmonella typhi) [µg/mL]	MIC (Escherichia coli) [µg/mL]	MIC (Staphylococcus aureus [1]) [µg/mL]	MIC (Bacillus) [µg/mL]	MIC (Bacillus subtilis) [µg/mL]	MIC (Aspergillus flavus [2]) [µg/mL]	MIC (Micrococcus luteus) [µg/mL]	MIC (Staphylococcus aureus [3]) [µg/mL]	MIC (Pseudomonas aeruginosa) [µg/mL]	Ratio (Aspergillus flavus [4])
CCCCCCCCCCn1c(CS(=O)(=O)c2ccc(NC(C)=O)cc2)nc2ccccc21	512 (≈ 1090 µM)	16 (≈ 34.1 µM)	512 (≈ 1090 µM)	512 (≈ 1090 µM)	512 (≈ 1090 µM)	512 (≈ 1090 µM)	512 (≈ 1090 µM)	512 (≈ 1090 µM)	512 (≈ 1090 µM)	512 (≈ 1090 µM)	512 (≈ 1090 µM)	512 (≈ 1090 µM)	512 (≈ 1090 µM)	–
Nc1ccc(S(=O)(=O)Cc2nc3ccccc3n2Cc2cccc(F)c2)cc1	128 (≈ 324 µM)	512 (≈ 1290 µM)	8 (≈ 20.2 µM)	512 (≈ 1290 µM)	512 (≈ 1290 µM)	128 (≈ 324 µM)	128 (≈ 324 µM)	256 (≈ 647 µM)	512 (≈ 1290 µM)	256 (≈ 647 µM)	512 (≈ 1290 µM)	512 (≈ 1290 µM)	512 (≈ 1290 µM)	–
CCCCCCn1c(CS(=O)(=O)c2ccc(N)cc2)nc2ccccc21	512 (≈ 1380 µM)	512 (≈ 1380 µM)	512 (≈ 1380 µM)	512 (≈ 1380 µM)	512 (≈ 1380 µM)	512 (≈ 1380 µM)	512 (≈ 1380 µM)	256 (≈ 689 µM)	512 (≈ 1380 µM)	512 (≈ 1380 µM)	512 (≈ 1380 µM)	128 (≈ 345 µM)	128 (≈ 345 µM)	–
Nc1ccc(S(=O)(=O)Cc2nc3ccccc3n2Cc2ccccc2F)cc1	128 (≈ 324 µM)	4 (≈ 10.1 µM)	8 (≈ 20.2 µM)	8 (≈ 20.2 µM)	16 (≈ 40.5 µM)	4 (≈ 10.1 µM)	64 (≈ 162 µM)	256 (≈ 647 µM)	16 (≈ 40.5 µM)	32 (≈ 80.9 µM)	32 (≈ 80.9 µM)	64 (≈ 162 µM)	512 (≈ 1290 µM)	8
CCCCCCn1c(CS(=O)(=O)c2ccc(NC(C)=O)cc2)nc2ccccc21	512 (≈ 1240 µM)	512 (≈ 1240 µM)	512 (≈ 1240 µM)	512 (≈ 1240 µM)	512 (≈ 1240 µM)	512 (≈ 1240 µM)	512 (≈ 1240 µM)	256 (≈ 619 µM)	128 (≈ 310 µM)	512 (≈ 1240 µM)	256 (≈ 619 µM)	512 (≈ 1240 µM)	512 (≈ 1240 µM)	–
